Columns and labels:
Mus musculus [1] = assay: Toxicity day evaluation was carried out on day 5 for animal dosed with 400 mg/kg compound; 3/6; assay type: organism-based; parameters: dose 400 mg/kg; details: in vivo
Mus musculus [2] = assay: The percent of the median survival time of test mice compared to control mice is determined for mice administered with 50 mg/kg compound.; assay type: functional
Mus musculus [3] = assay: Ability of 200 mg/kg of compound to kill tumor cells in mice is expressed as the log of the tumor cell population at the onset of treatment minus the log of the tumor cell population at the end of treatment.; assay type: functional
Mus musculus [4] = assay: Toxicity day evaluation was carried out on day 5 for animal dosed with 100 mg/kg compound; 6/6; assay type: organism-based; parameters: dose 100 mg/kg; details: in vivo
Mus musculus [5] = assay: Body Weight Difference (BWD) of test animals administered with 200 mg/kg compound is determined on day 5 for P388 tumor cells; assay type: functional
Method in brief: (§1)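 P388 leukaemia: about 10^6 cells in ascitic fluid inoculated ip on day 0 (CD2F1 mice). Compound given ip in normal saline as a freshly prepared solution or suspension, once daily on days 1–5. Treated-minus-control body weight difference in g, taken as day 5 minus day 1 weight. Groups of six.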

Mus musculus [6] = assay: Ability of 50 mg/kg of compound to kill tumor cells in mice is expressed as the log of the tumor cell population at the onset of treatment minus the log of the tumor cell population at the end of treatment.; assay type: functional
Mus musculus [7] = assay: Body Weight Difference (BWD) of test animals administered with 12.5 mg/kg compound is determined on day 5 for P388 tumor cells; assay type: functional; method in brief: as §1
Mus musculus [8] = assay: Toxicity day evaluation was carried out on day 5 for animal dosed with 12.5 mg/kg compound; 6/6; assay type: organism-based; parameters: dose 12.5 mg/kg; details: in vivo
Mus musculus [9] = assay: Body Weight Difference (BWD) of test animals administered with 100 mg/kg compound is determined on day 5 for P388 tumor cells; assay type: functional; method in brief: as §1
Mus musculus [10] = assay: Toxicity day evaluation was carried out on day 5 for animal dosed with 25 mg/kg compound; 6/6; assay type: organism-based; parameters: dose 25 mg/kg; details: in vivo
Mus musculus [11] = assay: Body Weight Difference (BWD) of test animals administered with 25 mg/kg compound is determined on day 5 for P388 tumor cells; assay type: functional; method in brief: as §1
Mus musculus [12] = assay: Body Weight Difference (BWD) of test animals administered with 400 mg/kg compound is determined on day 5 for P388 tumor cells; assay type: functional; method in brief: as §1
Mus musculus [13] = assay: Ability of 100 mg/kg of compound to kill tumor cells in mice is expressed as the log of the tumor cell population at the onset of treatment minus the log of the tumor cell population at the end of treatment.; assay type: functional
Mus musculus [14] = assay: The percent of the median survival time of test mice compared to control mice is determined for mice administered with 12.5 mg/kg compound.; assay type: functional
Mus musculus [15] = assay: Body Weight Difference (BWD) of test animals administered with 50 mg/kg compound is determined on day 5 for P388 tumor cells; assay type: functional; method in brief: as §1
Mus musculus [16] = assay: Toxicity day evaluation was carried out on day 5 for animal dosed with 50 mg/kg compound; 6/6; assay type: organism-based; parameters: dose 50 mg/kg; details: in vivo
Mus musculus [17] = assay: Toxicity day evaluation was carried out on day 5 for animal dosed with 200 mg/kg compound; 6/6; assay type: organism-based; parameters: dose 200 mg/kg; details: in vivo
Mus musculus [18] = assay: Toxicity day evaluation was carried out on day 5 for animal dosed with 400 mg/kg compound; 6/6; assay type: organism-based; parameters: dose 400 mg/kg; details: in vivo
Mus musculus [19] = assay: The percent of the median survival time of test mice compared to control mice is determined for mice administered with 400 mg/kg compound; assay type: functional
Mus musculus [20] = assay: The percent of the median survival time of test mice compared to control mice is determined for mice administered with 200 mg/kg compound; assay type: functional
Mus musculus [21] = assay: The percent of the median survival time of test mice compared to control mice is determined for mice administered with 100 mg/kg compound; assay type: functional
Mus musculus [22] = assay: Ability of 12.5 mg/kg of compound to kill tumor cells in mice is expressed as the log of the tumor cell population at the onset of treatment minus the log of the tumor cell population at the end of treatment.; assay type: functional
Mus musculus [23] = assay: The percent of the median survival time of test mice compared to control mice is determined for mice administered with 400 mg/kg compound.; assay type: functional
Mus musculus [24] = assay: Ability of 25 mg/kg of compound to kill tumor cells in mice is expressed as the log of the tumor cell population at the onset of treatment minus the log of the tumor cell population at the end of treatment.; assay type: functional
Mus musculus [25] = assay: Ability of 200 mg/kg of compound to kill tumor cells in mice is expressed as the log of the tumor cell population at the onset of treatment minus the log of the tumor cell population at the end of treatment; assay type: functional
Mus musculus [26] = assay: Ability of 400 mg/kg of compound to kill tumor cells in mice is expressed as the log of the tumor cell population at the onset of treatment minus the log of the tumor cell population at the end of treatment; assay type: functional

| SMILES | T/C (Mus musculus [2]) | Survivors / animals tested (Mus musculus [4]) | BWD (Mus musculus [5]) | KE (Mus musculus [6]) | BWD (Mus musculus [7]) | Survivors / animals tested (Mus musculus [8]) | BWD (Mus musculus [9]) | Survivors / animals tested (Mus musculus [10]) | BWD (Mus musculus [11]) | BWD (Mus musculus [12]) | BWD (Mus musculus [15]) | Survivors / animals tested (Mus musculus [16]) | Survivors / animals tested (Mus musculus [17]) | Survivors / animals tested (Mus musculus [18]) | also measured |
| --- | --- | --- | --- | --- | --- | --- | --- | --- | --- | --- | --- | --- | --- | --- | --- |
| CSc1nc(COC(=O)NC(C)C)c(COC(=O)NC(C)C)n1Cc1ccccc1 | 110% | 6 | -2.2 g | -0.42 | -0.2 g | 6 | -0.3 g | 6 | -1.5 g | -3.2 g | -0.5 g | 6 | 6 | – | Survivors / animals tested (Mus musculus [1]): 3; KE (Mus musculus [3]): -0.32; KE (Mus musculus [13]): -0.39; T/C (Mus musculus [14]): 98% |
| CC(C)NC(=O)OCc1ncn(-c2ccccc2)c1COC(=O)NC(C)C | 97% | 6 | 0.2 g | – | -0.4 g | 6 | 0.6 g | 6 | -0.1 g | -2.3 g | 0.8 g | 6 | 6 | 6 | T/C (Mus musculus [19]): 90%; T/C (Mus musculus [20]): 90%; T/C (Mus musculus [21]): 91% |
| CSc1nc(COC(=O)NC(C)C)c(COC(=O)NC(C)C)n1C | 130% | 6 | -1.8 g | -0.56 | 2.6 g | 6 | -1.2 g | 6 | 0.4 g | -3.4 g | 0 g | 6 | 6 | 6 | KE (Mus musculus [22]): -1.4; T/C (Mus musculus [23]): 70%; KE (Mus musculus [24]): -0.91 |
| CNC(=O)OCc1nc(SC)n(Cc2ccccc2)c1COC(=O)NC | – | 6 | -0.4 g | – | – | – | 0.4 g | – | – | -1.2 g | 0.9 g | 6 | 6 | 6 | KE (Mus musculus [25]): -0.44; KE (Mus musculus [26]): -0.71 |

From ChEMBL document CHEMBL1124663, “Design, synthesis, antineoplastic activity, and chemical properties of bis(carbamate) derivatives of 4,5-bis(hydroxymethyl)imidazole” (J Med Chem, 1989)
